Reference: ChEMBL document CHEMBL4325889, “Natural products hybrids: 3,5,4'-Trimethoxystilbene-5,6,7-trimethoxyflavone chimeric analogs as potential cytotoxic agents against diverse human cancer cells” (Eur J Med Chem, 2019)

Legend:
Type in all cases: functional
[1] = tested on: BT-549; test: Growth inhibition of human BT549 cells at 10 uM after 48 hrs by SRB assay relative to control; settings: BT-549, 48 h, read-out: GI
Summary of the method: (§1)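 Screened at the National Cancer Institute by the standard NCI protocol using the sulforhodamine B assay, which measures cellular protein. Single dose of 10 µM. Result is percent growth inhibition; values above 100% mean cell number fell below the initial population. Values are the average of duplicates.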

[2] = tested on: OVCAR-4; test: Growth inhibition of human OVCAR4 cells at 10 uM after 48 hrs by SRB assay relative to control; settings: OVCAR-4, 48 h, read-out: GI; summary of the method: as §1
[3] = tested on: MDA-MB-435; test: Growth inhibition of human MDA-MB-435 cells at 10 uM after 48 hrs by SRB assay relative to control; settings: MDA-MB-435, 48 h, read-out: GI; summary of the method: as §1
[4] = tested on: CCRF-CEM; test: Growth inhibition of human CCRF-CEM cells at 10 uM after 48 hrs by SRB assay relative to control; settings: read-out: GI; summary of the method: as §1
[5] = tested on: HT-29; test: Growth inhibition of human HT-29 cells at 10 uM after 48 hrs by SRB assay relative to control; settings: HT-29, 48 h, read-out: GI; summary of the method: as §1
[6] = tested on: NCI-H23; test: Growth inhibition of human NCI-H23 cells at 10 uM after 48 hrs by SRB assay relative to control; settings: NCI-H23, 48 h, read-out: GI; summary of the method: as §1
[7] = tested on: NCI-H522; test: Growth inhibition of human NCI-H522 cells at 10 uM after 48 hrs by SRB assay relative to control; settings: NCI-H522, 48 h, read-out: GI; summary of the method: as §1
[8] = tested on: A549; test: Growth inhibition of human A549 cells at 10 uM after 48 hrs by SRB assay relative to control; settings: A549, 48 h, read-out: GI; summary of the method: as §1
[9] = tested on: SF-295; test: Growth inhibition of human SF295 cells at 10 uM after 48 hrs by SRB assay relative to control; settings: SF-295, 48 h, read-out: GI; summary of the method: as §1
[10] = tested on: U-251; test: Growth inhibition of human U251 cells at 10 uM after 48 hrs by SRB assay relative to control; settings: U-251, 48 h, read-out: GI
Summary of the method: (§2)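 NCI screen against its human cancer cell line panel by the standard NCI protocol, SRB protein stain. Single dose of 10 μM. Percent growth inhibition versus control; values above 100% mean the cell population fell below the starting number. Each value is the mean of duplicates.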

[11] = tested on: NCI-H322M; test: Growth inhibition of human NCI-H322M cells at 10 uM after 48 hrs by SRB assay relative to control; settings: read-out: GI; summary of the method: as §1
[12] = tested on: HCC 2998; test: Growth inhibition of human HCC2998 cells at 10 uM after 48 hrs by SRB assay relative to control; settings: HCC 2998, 48 h, read-out: GI; summary of the method: as §1
[13] = tested on: NCI-H460; test: Growth inhibition of human NCI-H460 cells at 10 uM after 48 hrs by SRB assay relative to control; settings: NCI-H460, 48 h, read-out: GI; summary of the method: as §1
[14] = tested on: SR; test: Growth inhibition of human SR cells at 10 uM after 48 hrs by SRB assay relative to control; settings: read-out: GI; summary of the method: as §2
[15] = tested on: SK-MEL-5; test: Growth inhibition of human SK-MEL-5 cells at 10 uM after 48 hrs by SRB assay relative to control; settings: SK-MEL-5, 48 h, read-out: GI; summary of the method: as §1
[16] = tested on: COLO 205; test: Growth inhibition of human COLO205 cells at 10 uM after 48 hrs by SRB assay relative to control; settings: COLO 205, 48 h, read-out: GI; summary of the method: as §1
[17] = tested on: NCI-H226; test: Growth inhibition of human NCI-H226 cells at 10 uM after 48 hrs by SRB assay relative to control; settings: NCI-H226, 48 h, read-out: GI; summary of the method: as §1
[18] = tested on: TK-10; test: Growth inhibition of human TK10 cells at 10 uM after 48 hrs by SRB assay relative to control; settings: TK-10, 48 h, read-out: GI; summary of the method: as §2
[19] = tested on: UACC-62; test: Growth inhibition of human UACC62 cells at 10 uM after 48 hrs by SRB assay relative to control; settings: UACC-62, 48 h, read-out: GI; summary of the method: as §2
[20] = tested on: OVCAR-3; test: Growth inhibition of human OVCAR3 cells at 10 uM after 48 hrs by SRB assay relative to control; settings: OVCAR-3, 48 h, read-out: GI; summary of the method: as §1

COc1cc2oc(-c3cccc(NC(=O)c4ccccc4)c3)cc(=O)c2c(OC)c1OC
inhibition of growth at 10 µM [1]: 25.9% | inhibition of growth at 10 µM [2]: 18.3% | inhibition of growth at 10 µM [3]: 19.3% | inhibition of growth at 10 µM [4]: 54.3% | inhibition of growth at 10 µM [5]: 22.9% | inhibition of growth at 10 µM [6]: 27.1% | inhibition of growth at 10 µM [7]: 50.7% | inhibition of growth at 10 µM [8]: 31.1% | inhibition of growth at 10 µM [9]: 22.2% | inhibition of growth at 10 µM [10]: 16.3% | inhibition of growth at 10 µM [11]: 16.2% | inhibition of growth at 10 µM [12]: 12.2% | inhibition of growth at 10 µM [13]: 21.3% | inhibition of growth at 10 µM [14]: 68.4% | inhibition of growth at 10 µM [15]: 36.8% | inhibition of growth at 10 µM [16]: 15.6% | inhibition of growth at 10 µM [17]: 18.6% | inhibition of growth at 10 µM [18]: 8.72% | inhibition of growth at 10 µM [19]: 33.2% | inhibition of growth at 10 µM [20]: 15.8%

COc1ccccc1C(=O)Nc1cccc(-c2cc(=O)c3c(O)c(OC)c(OC)cc3o2)c1
inhibition of growth at 10 µM [1]: 25.1% | inhibition of growth at 10 µM [2]: -5.24% | inhibition of growth at 10 µM [3]: 1.26% | inhibition of growth at 10 µM [4]: 5.53% | inhibition of growth at 10 µM [5]: 2.63% | inhibition of growth at 10 µM [6]: 1.58% | inhibition of growth at 10 µM [7]: 41% | inhibition of growth at 10 µM [8]: 22.1% | inhibition of growth at 10 µM [9]: 6.16% | inhibition of growth at 10 µM [10]: 33.1% | inhibition of growth at 10 µM [11]: 8.64% | inhibition of growth at 10 µM [12]: -9.63% | inhibition of growth at 10 µM [13]: -2.21% | inhibition of growth at 10 µM [14]: 16.5% | inhibition of growth at 10 µM [15]: 13.4% | inhibition of growth at 10 µM [16]: -7.03% | inhibition of growth at 10 µM [17]: 13% | inhibition of growth at 10 µM [18]: -0.86% | inhibition of growth at 10 µM [19]: 30.2% | inhibition of growth at 10 µM [20]: -14.6%

COc1cc2oc(-c3cccc(NC(=O)c4ccc5c(c4)OCO5)c3)cc(=O)c2c(O)c1OC
inhibition of growth at 10 µM [1]: 24.5% | inhibition of growth at 10 µM [2]: 25.8% | inhibition of growth at 10 µM [3]: 5.39% | inhibition of growth at 10 µM [4]: 11.7% | inhibition of growth at 10 µM [5]: 15.6% | inhibition of growth at 10 µM [6]: 13.4% | inhibition of growth at 10 µM [7]: 41.5% | inhibition of growth at 10 µM [8]: 13.5% | inhibition of growth at 10 µM [9]: 19% | inhibition of growth at 10 µM [10]: 27.1% | inhibition of growth at 10 µM [11]: 15.7% | inhibition of growth at 10 µM [12]: 9.76% | inhibition of growth at 10 µM [13]: 16.7% | inhibition of growth at 10 µM [14]: 19% | inhibition of growth at 10 µM [15]: 25.9% | inhibition of growth at 10 µM [16]: 2.46% | inhibition of growth at 10 µM [17]: 55.4% | inhibition of growth at 10 µM [18]: 15.3% | inhibition of growth at 10 µM [19]: 41.4% | inhibition of growth at 10 µM [20]: -4.7%

COc1ccc(C(=O)Nc2cccc(-c3cc(=O)c4c(O)c(OC)c(OC)cc4o3)c2)cc1
inhibition of growth at 10 µM [1]: 9.6% | inhibition of growth at 10 µM [2]: 4.66% | inhibition of growth at 10 µM [3]: 5.59% | inhibition of growth at 10 µM [4]: 11.9% | inhibition of growth at 10 µM [5]: 1.12% | inhibition of growth at 10 µM [6]: 15.7% | inhibition of growth at 10 µM [7]: 34.4% | inhibition of growth at 10 µM [8]: 15.1% | inhibition of growth at 10 µM [9]: 20.6% | inhibition of growth at 10 µM [10]: 28.9% | inhibition of growth at 10 µM [11]: 8.16% | inhibition of growth at 10 µM [12]: 19.4% | inhibition of growth at 10 µM [13]: 17.4% | inhibition of growth at 10 µM [14]: 20.8% | inhibition of growth at 10 µM [15]: 16.2% | inhibition of growth at 10 µM [16]: -7.69% | inhibition of growth at 10 µM [17]: 41.4% | inhibition of growth at 10 µM [18]: 18.4% | inhibition of growth at 10 µM [19]: 33.7% | inhibition of growth at 10 µM [20]: -0.49%

COc1cc2oc(-c3cccc(C(=O)Nc4ccccc4)c3)cc(=O)c2c(O)c1OC
inhibition of growth at 10 µM [1]: 39.9% | inhibition of growth at 10 µM [2]: 120% | inhibition of growth at 10 µM [3]: 41.7% | inhibition of growth at 10 µM [4]: -0.19% | inhibition of growth at 10 µM [5]: 45.9% | inhibition of growth at 10 µM [6]: 13.1% | inhibition of growth at 10 µM [7]: 8.74% | inhibition of growth at 10 µM [8]: 39.7% | inhibition of growth at 10 µM [9]: 30% | inhibition of growth at 10 µM [10]: 63.1% | inhibition of growth at 10 µM [11]: 33.6% | inhibition of growth at 10 µM [12]: 10.3% | inhibition of growth at 10 µM [13]: 66.3% | inhibition of growth at 10 µM [14]: 4.29% | inhibition of growth at 10 µM [15]: 28.3% | inhibition of growth at 10 µM [16]: 7.73% | inhibition of growth at 10 µM [17]: 26.8% | inhibition of growth at 10 µM [18]: 39.2% | inhibition of growth at 10 µM [19]: 61.1% | inhibition of growth at 10 µM [20]: 29.9%
